Measurements reported in ChEMBL document CHEMBL1158682, “Detecting potential teratogenic alkaloids from blue cohosh rhizomes using an in vitro rat embryo culture” (J Nat Prod, 1999).

Tests used:
Rattus norvegicus [1] = species on record: Rattus norvegicus; test: Effect on growth and morphogenesis of organogenesis-staged rat embryo at 0.1 ug/mL after 45 hrs relative to control; assay type: functional
Method in brief: (§1)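 Rat whole embryo culture: gestation day 9.5 embryos (stages 11a-11c) dissected from time-pregnant dams. Medium was 2.0 mL rat serum plus 0.5 mL Waymouth's MB 752/1 with penicillin-streptomycin. Test material was dissolved in EtOH-DMSO (1:1) and added at the start of culture; the solvent served as control. After 45 h, a developmental score was assigned and major malformations recorded. Controls were pooled across experiments.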

[2] = Embryotoxicity in rat embryo at 5 ug/mL; assay type: toxicity
Method in brief: (§2)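 Time-pregnant rats were euthanized with CO2 on gestation day 9. Embryos were dissected on day 9.5 at stages 11a-11c and cultured in 2.0 mL rat serum plus 0.5 mL Waymouth's MB 752/1 with penicillin-streptomycin. Test material in EtOH-DMSO (1:1) was added at culture start, with a solvent control. Growth, development score and major malformations were assessed after 45 h; controls were pooled across experiments.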

[3] = Teratogenic activity in rat embryo assessed as incidence of major malformation at 5 ug/mL after 45 hrs relative to control; assay type: toxicity; method in brief: as §2
Rattus norvegicus [4] = species on record: Rattus norvegicus; test: Effect on growth and morphogenesis of organogenesis-staged rat embryo at 1.25 ug/mL after 45 hrs relative to control; assay type: functional; method in brief: as §1
[5] = Embryotoxicity in rat embryo at 20 ug/mL; assay type: toxicity; method in brief: as §2
[6] = Teratogenic activity in rat embryo assessed as incidence of major malformation at 1.25 ug/mL after 45 hrs relative to control; assay type: toxicity; method in brief: as §2
[7] = Embryotoxicity in rat embryo at 250 ug/mL; assay type: toxicity; method in brief: as §2
[8] = Embryotoxicity in rat embryo at 80 ug/mL; assay type: toxicity; method in brief: as §2
Rattus norvegicus [9] = species on record: Rattus norvegicus; test: Effect on growth and morphogenesis of organogenesis-staged rat embryo at 20 ug/mL after 45 hrs relative to control; assay type: functional; method in brief: as §2
Rattus norvegicus [10] = species on record: Rattus norvegicus; test: Effect on growth and morphogenesis of organogenesis-staged rat embryo at 80 ug/mL after 45 hrs relative to control; assay type: functional; method in brief: as §2
[11] = Teratogenic activity in rat embryo assessed as incidence of major malformation at 20 ug/mL after 45 hrs relative to control; assay type: toxicity; method in brief: as §2
Rattus norvegicus [12] = species on record: Rattus norvegicus; test: Effect on growth and morphogenesis of organogenesis-staged rat embryo at 5 ug/mL after 45 hrs relative to control; assay type: functional; method in brief: as §2
[13] = Teratogenic activity in rat embryo assessed as incidence of major malformation at 80 ug/mL after 45 hrs relative to control; assay type: toxicity; method in brief: as §2
[14] = Teratogenic activity in rat embryo assessed as incidence of major malformation at 250 ug/mL after 45 hrs relative to control; assay type: toxicity; method in brief: as §2
[15] = Binding affinity to nicotinic receptor
[16] = Teratogenic activity in rat embryo assessed as incidence of major malformation at 50 ug/mL after 45 hrs relative to control; assay type: toxicity; method in brief: as §2
[17] = Binding affinity to muscarinic acetylcholine receptor
Rattus norvegicus [18] = species on record: Rattus norvegicus; test: Effect on growth and morphogenesis of organogenesis-staged rat embryo at 250 ug/mL after 45 hrs relative to control; assay type: functional; method in brief: as §2

SMILES	Activity (Rattus norvegicus [1]) [%]	Activity [2]	Activity [3]	Activity (Rattus norvegicus [4]) [%]	Activity [5]	Activity [6]	Activity [7]	Activity [8]	Activity (Rattus norvegicus [9]) [%]	Activity (Rattus norvegicus [10]) [%]	Activity [11]	Activity (Rattus norvegicus [12]) [%]	Activity [13]	Activity [14]	IC50 [15] [µM]	Activity [16] [%]	IC50 [17] [µM]	Activity (Rattus norvegicus [18]) [%]
COc1ccc2c(=O)oc3c(OC)cc(CCN(C)C)c4c(=O)oc1c2c34 [TASPINE]	27.6	Toxic	Not Active	27.7	Toxic	Not Active	Toxic	Toxic	–	–	–	–	–	–	–	–	–	–
COc1ccc2c(c1O)-c1c(O)c(OC)cc3c1[C@H](C2)[N+](C)(C)CC3 [MAGNOFLORINE]	–	–	Not Active	28.2	–	Not Active	–	–	27.8	28.2	Not Active	29	Not Active	–	–	–	–	–
CN1CCCCC1CC(=O)c1ccc(O)cc1 (stereo not given) [THALICHROIDINE]	–	–	Not Active	–	–	–	–	–	29.5	29.2	Not Active	30.8	–	–	–	–	–	–
CN1C[C@@H]2C[C@H](C1)c1cccc(=O)n1C2	–	–	–	–	–	–	–	–	–	–	29.8%	29	24%	22.9%	0.05	26.2	–	–
O=C1CCC[C@@H]2[C@@H]3C[C@H](CN12)[C@H]1CCCCN1C3	–	–	–	–	–	–	–	–	29.2	30.5	–	29.5	–	–	–	–	–	–
O=c1cccc2n1C[C@H]1C[C@@H]2CN2CCCC[C@H]12 [ANAGYRINE]	–	–	Not Active	–	–	–	–	–	26.5	28.2	Not Active	28.2	Not Active	Active	2100	–	132	15.5
